From PubChem BioAssay
Inconclusive results are not listed.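 How the source made its calls, unless noted: active means viability at or below 27.92% in each of two runs, the all-compound median minus 4 SD; inconclusive means no clear call, values can overlap the other calls; inactive means the rest.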

Legend:
[1] = S. cerevisiae growth inhibition in permissive medium (OD615), pilot counter-assay for S. cerevisiae lifespan shortening project, permissive growth control (AID 705;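 active means growth inhibition above 25% in both replicates, a cutoff set 3 SD above the mean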); settings: OD615, 24 h, at 10 µM, active compounds read high
Procedure, shortened: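 Material: engineered DeaD yeast; Compound: one dose 10 µM, DMSO 0.25% final; Detection: absorbance (optical density) at 615 nm; Buffer or medium: permissive raffinose/galactose medium; Timing: 24 h exposure, 30 °C.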

[2] = S. cerevisiae growth inhibition in restrictive medium, OD615, pilot screen, restrictive growth control, yeast lifespan reduction project (AID 706;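 active means growth inhibition above a set limit, 3 SD over mean compound inhibition, in both replicates, cut at about 43% in these data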;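 further: modified DeaD lifespan yeast strain shifted to restrictive glucose medium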); settings: OD615, 48 h, at 10 µM, active compounds read high
Procedure, shortened: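 Buffer or medium: restrictive glucose medium (CSMM-D); test system: modified S. cerevisiae; doses: single dose of 10 µM compound final, 0.25% DMSO; schedule: 48 h compound exposure at 30 °C; detection: absorbance (optical density) measured at 615 nm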

[3] = doxorubicin toxicity protection in MRP-1 cells – H69AR cells, CellTiter-Glo, duplicate, MRP-1 activator project, pilot screen (AID 807;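 active means viability increase at or above a cutoff of the median across tested compounds plus 3 SD, cut at about 8.5% in these data, passing the limit was not always enough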;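 further: compound pretreatment 18-22 h then 72 h combined with doxorubicin; 0% = doxorubicin alone and 100% = vehicle without doxorubicin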); settings: H69AR viability with doxorubicin, CellTiter-Glo luminescence; at 10 µM; active compounds read high
[4] = viability of HCT116 without oncogenic beta-catenin – human colon tumor cells, pilot screen (AID 823;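 active means cell viability at or below a set limit in both duplicate runs, the limit being the all-compound median minus 4 SD, cut at about 23% in these data, passing the limit was not always enough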;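 further: 0% = wells killed by 20 µM Hyamine and 100% = untreated DMSO cell wells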); settings: HCT116 beta-catenin knockout viability, CellTiter-Glo, 60 h; at 10 µM; active compounds read low
[5] = viability of PTEN-null HCT116 cells – cell-based, HCT116 clonal line, CellTiter-Glo, pilot screen (AID 824); settings: HCT116 PTEN-deleted viability, 60 h, at 10 µM, active compounds read low;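 further: 0% = 20 µM Hyamine control and 100% = vehicle cell control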
[6] = RAM pathway blockade in budding yeast – dse1pr::URA3 reporter, 5-FOA selection, pilot screen (AID 869;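 active means inhibition over a set limit, the all-compound mean plus 3 SD, in both replicate runs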;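 further: 0% = DMSO wells with no growth and 100% = 10 µM 1-NA-PP1 with full growth; RAM network block rescues cells from 5-FOA so hits raise OD615 growth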); settings: S. cerevisiae dse1pr::URA3 5-FOA growth, OD615, 2 d; at 10 µM; active compounds read high; strain carries analog-sensitive mutant Cbk1 kinase
[7] = RAM signaling pathway blockade in yeast – S. cerevisiae, Pdr1DBD-CYC8 efflux-inhibited sensitized strain, primary screen (AID 1298;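 active means RAM network inhibition above 8.4% in each of two replicates, 3 SD over the compound average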;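 further: 0% = DMSO untreated cells without growth and 100% = 10 µM 1-NA-PP1 full growth; higher means more yeast growth rescued from 5-FOA killing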); settings: S. cerevisiae cbk1-as DSE1-URA3 strain, 5-FOA growth OD615, 2 d; at 50 µM; active compounds read high

COc1ccc(C(=O)NCC(c2cccnc2)N2CCN(c3ccc(F)cc3)CC2)cc1OC (stereo unspecified)
inactive: growth inhibition [1] -12.2% | growth inhibition [2] -0.995% | viability increase [3] -3.89% | viability [4] 88.9% | viability [5] 80.8% | inhibition [6] 1.82% | RAM network inhibition [7] 4.32%

CSCC[C@@H](C(=O)Nc1ccc2c(c1)OCCO2)N1Cc2ccccc2C1=O
inactive: growth inhibition [1] 3.3% | growth inhibition [2] 1.73% | viability increase [3] -2.91% | viability [4] 99.3% | viability [5] 92.3% | inhibition [6] 0.83% | RAM network inhibition [7] 4.13%

COc1ccc(OC)c(NC(=O)C2CCCNC2=O)c1 (stereo unspecified)
inactive: growth inhibition [1] -6.08% | growth inhibition [2] -1.6% | viability increase [3] -1.67% | viability [4] 95.1% | viability [5] 94.5% | inhibition [6] 1.33% | RAM network inhibition [7] 1.33%

CC(NC(=O)c1cccnc1)C(c1cccs1)N1CCN(C)CC1 (stereo unspecified)
inactive: growth inhibition [1] -4.91% | growth inhibition [2] 5.15% | viability increase [3] 0.3% | viability [4] 98.2% | viability [5] 95% | inhibition [6] 0.955% | RAM network inhibition [7] 4.79%

CCc1ccc(C2CC(c3ccccc3Cl)Nc3nc(N)nn32)cc1 (stereo unspecified)
inactive: growth inhibition [1] 8.37% | growth inhibition [2] 26.1% | viability increase [3] -2.66% | viability [4] 95% | viability [5] 80.7% | inhibition [6] 0.86% | RAM network inhibition [7] 8.56%

Cc1nn(-c2ccc(Cl)cc2)c2sc(C(=O)N3CCN(C(=O)c4ccco4)CC3)cc12
inactive: growth inhibition [1] -4.13% | growth inhibition [2] -10.7% | viability increase [3] -5.55% | viability [4] 89.3% | viability [5] 82.5% | inhibition [6] 2% | RAM network inhibition [7] 2.13%

Cc1ccc(-c2nn3c(C)nnc3s2)cc1NC(=O)COc1ccc(Cl)cc1
inactive: growth inhibition [1] -4.13% | growth inhibition [2] 25.3% | viability increase [3] -1.1% | viability [4] 93.8% | viability [5] 90.8% | inhibition [6] 2.17% | RAM network inhibition [7] 6.41%

COc1ccc(C(c2sc3ncnn3c2O)N2CCN(c3ccccc3F)CC2)cc1OC (stereo unspecified)
inactive: growth inhibition [1] 0.27% | growth inhibition [2] 11.7% | viability increase [3] 1.69% | viability [4] 103% | viability [5] 92% | inhibition [6] 1.3% | RAM network inhibition [7] 1.06%

CCC(=O)Nc1nc2c(OC)ccc(C)c2s1
inactive: growth inhibition [1] -17.7% | growth inhibition [2] -14.1% | viability increase [3] -5.96% | viability [4] 96.4% | viability [5] 92.2% | inhibition [6] 0.225% | RAM network inhibition [7] 1.37%

COC(=O)c1ccc(NC(=O)c2cccc(OC)c2)cc1
inactive: growth inhibition [1] -1.57% | growth inhibition [2] 7.93% | viability increase [3] 1.59% | viability [4] 69.9% | viability [5] 80.7% | inhibition [6] 0.875% | RAM network inhibition [7] 8.05%

COc1ccc(CCC(C(O)C(F)(F)F)S(=O)c2ccccc2)cc1 (stereo unspecified)
inactive: growth inhibition [1] -4.67% | growth inhibition [2] -15.5% | viability increase [3] -0.87% | viability [4] 95.4% | viability [5] 101% | inhibition [6] 0.54% | RAM network inhibition [7] 7.13%

CC(NC(=O)c1ccc2c(c1)OCO2)C1CCCO1 (stereo unspecified)
inactive: growth inhibition [1] -3.77% | growth inhibition [2] 7.33% | viability increase [3] -0.15% | viability [4] 96.8% | viability [5] 94.5% | inhibition [6] 1.44% | RAM network inhibition [7] -0.53%

CCc1ccccc1NC(=O)c1cc(C2CC2)on1
inactive: growth inhibition [1] -12.1% | growth inhibition [2] 6.47% | viability increase [3] -0.65% | viability [4] 93.2% | viability [5] 91.8% | inhibition [6] 0.045% | RAM network inhibition [7] 3.34%

CC(=O)Nc1nc2ccccc2n1CCN(C)C
inactive: growth inhibition [1] -5.31% | growth inhibition [2] -3.15% | viability increase [3] -0.15% | viability [4] 99.3% | viability [5] 103% | inhibition [6] 2.95% | RAM network inhibition [7] 7.04%

CC1CCN(CCCn2c(=S)[nH]c3ccccc3c2=O)CC1
inactive: growth inhibition [1] 1.02% | growth inhibition [2] 10.3% | viability increase [3] -2.18% | viability [4] 91.3% | viability [5] 93.7% | inhibition [6] 1.1% | RAM network inhibition [7] 0.66%

CCN1CCN(C(CNS(=O)(=O)c2ccc(OC)cc2)c2cccnc2)CC1 (stereo unspecified)
inactive: growth inhibition [1] -0.57% | growth inhibition [2] 8.5% | viability increase [3] -1.16% | viability [4] 105% | viability [5] 98.2% | inhibition [6] 3.57% | RAM network inhibition [7] 3.38%

C=CCn1c(=NC(=O)C2CC2)sc2cc(NC(C)=O)ccc21
inactive: growth inhibition [1] -3% | growth inhibition [2] -3.58% | viability increase [3] -4.77% | viability [4] 95.7% | viability [5] 101% | inhibition [6] 0.675% | RAM network inhibition [7] 0.32%

Cc1cccc(-c2nc(CS(=O)CC(=O)NC3CCCC3)c(C)o2)c1 (stereo unspecified)
inactive: growth inhibition [1] 6.19% | growth inhibition [2] 1.96% | viability increase [3] -3.32% | viability [4] 94.5% | viability [5] 91.7% | inhibition [6] 3.42% | RAM network inhibition [7] 4.67%
